A selection: hits, their analogues and other compounds. The true share with any hit is near 2.8%.
MC4R barr agon = human MC4R agonism via beta-arrestin. activation, % at 8.9 µM. U2OS MC4R beta-arrestin complementation, luminescence; percent of melanotan II response, DMSO zero. P32245. 0.98% of 360,000 active. AID 540308;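 active means activation above a per-plate cutoff, the mean activation of sample wells on that plate plus 3 SD, cut at about 8% in these data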
m5-HT2A agonist = mouse HTR2A agonism via beta-arrestin recruitment; CHO-K1 mHTR2A beta-arrestin complementation, luminescence; percent of 30 µM serotonin response; activation, % at 7.6 µM; 0.66% of 360,000 active; AID 624169;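 active means activation above a run cutoff, the mean activation of all tested compounds plus 3 SD, cut at about 14% in these data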
MC4R antagonist = human MC4R antagonism in cAMP assay; P32245; MC4R-expressing cells, MTII-stimulated cAMP, LANCE TR-FRET; inhibition, % at 6.5 µM; 0.48% of 360,000 active; AID 540295;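 active means inhibition above its plate's cutoff, the mean of tested wells on that plate plus 3 SD, cut at about 29% in these data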
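System – human MC4R-expressing U2OS cells · Also added – Melanotan II · Dosing – one concentration, 6.5 µM nominal · Timing – 30-min compound, 1-h challenge, 1-h detection, room temperature · Measured by – Eu-cAMP/anti-cAMP TR-FRET, emission 671 nm · Replicates – singlicate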
EBI2 antag = EBI2 (human) antagonism. inhibition, % at 5 µM. AID 651636. 0.81% of 360,000 active. EBI2 beta-arrestin recruitment, luminescence, 7a,25-OHC stimulated; in the data active means inhibition above about 38%;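 further: enzyme fragment complementation signal reports receptor beta-arrestin coupling in cells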
Target sequence (P32249 whole entry, looked up, the tested form may be a part): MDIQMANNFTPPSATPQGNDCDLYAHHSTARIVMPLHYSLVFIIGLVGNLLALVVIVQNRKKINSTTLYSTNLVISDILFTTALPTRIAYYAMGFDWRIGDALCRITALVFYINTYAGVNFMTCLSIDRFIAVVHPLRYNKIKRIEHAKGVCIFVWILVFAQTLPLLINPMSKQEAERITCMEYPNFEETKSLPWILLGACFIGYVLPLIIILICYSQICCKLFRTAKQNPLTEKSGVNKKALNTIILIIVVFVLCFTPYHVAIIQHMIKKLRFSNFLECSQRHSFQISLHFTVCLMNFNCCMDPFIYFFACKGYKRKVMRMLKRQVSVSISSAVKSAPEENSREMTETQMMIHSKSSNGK
EBI2 conf = confirmation of human EBI2 receptor antagonists; shares compounds with EBI2 antag; EBI2 beta-arrestin luminescence, 7a,25-OHC antagonism; inhibition, % at 5 µM; 29% of 2,400 active; AID 651997;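 active means inhibition of at least 50%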
EBI2 agonist = activates EBI2, counter-screen for EBI2 antagonists; shares compounds with EBI2 antag; EBI2-expressing cells, agonist mode, luminescence, 60 min; 0% vehicle, 100% 7α,25-dihydroxycholesterol control; activation, % at 5 µM; 2,400 tested, under 10 active; AID 652000;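 active means activation of at least 50%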
bGal cs = inhibits E. coli beta-galactosidase, counter-screen for EBI2 antagonists; AID 652176; purified beta-galactosidase, luminescent Galacton Star, 15 min; inhibition, % at 5 µM; 1% of 2,400 active; shares compounds with EBI2 antag;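 active means replicate-average signal at least 3 plate SD below neutral wells, shown as high inhibition, flagging enzyme-inhibiting false positives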;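 further: higher means stronger loss of beta-gal luminescence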
Large screens that a line does not name were inactive (follow-up assays come after a bar, where shown).

CCOC(=O)C(Oc1ccc2c(-c3ccc(OC)cc3)cc(=O)oc2c1C)c1ccccc1 (configuration not stated)	EBI2 antag 36 | EBI2 conf inactive | EBI2 agonist inactive | bGal cs inactive
CCOC(=O)N(C)c1c(CC)nc2c(OCc3ccc(Cl)cc3Cl)cccn12	EBI2 antag 45.0 | EBI2 conf 76.9 | EBI2 agonist inactive | bGal cs inactive
CCc1ccc(NC(=S)Nc2cccc3cnccc23)cc1	EBI2 antag 50 | EBI2 conf inactive | EBI2 agonist inactive | bGal cs inactive
Cc1ccc(N(C(=O)c2snc(C(N)=O)c2N)C(C(=O)NC2CCCC2)c2ccco2)cc1 (configuration not stated)	EBI2 antag 55.6 | EBI2 conf inactive | EBI2 agonist inactive | bGal cs inactive
COc1c(C(=O)Nc2ccc(CN3CCOCC3)cc2)cc2ccccc2c1Br	none
CCOC(=O)c1c(C)[nH]c(C(=O)NNC(=O)c2ccccc2F)c1C	none
COc1cccc(-c2onc3ccc(C4(C)OCCO4)cc23)c1	EBI2 antag 47.8 | EBI2 conf inactive | EBI2 agonist inactive | bGal cs inactive
COc1ccc(CNC(=O)C2CCN(S(=O)(=O)c3ccc(Br)s3)CC2)cc1	EBI2 antag 68 | EBI2 conf inactive | EBI2 agonist inactive | bGal cs inactive
O=C(Nc1ccc(Cl)cc1)N1CCN(Cc2ccc3c(c2)OCO3)CC1	none
COc1ccc([C@H]2CC(=O)C[C@@H](CCn3cccn3)O2)cc1	none (no result: MC4R barr agon, MC4R antagonist)
O=C(COc1ccccc1)Nc1ccccc1N1CCCCC1	EBI2 antag 45.3 | EBI2 conf inactive | EBI2 agonist inactive | bGal cs inactive
CCN(CC)S(=O)(=O)c1ccc(N2CCCC2)c(NC(=O)Cc2ccc(OC)cc2)c1	none
Cc1ccc(N(C)C(=O)N2CCN(S(=O)(=O)c3ccc4ccccc4c3)CC2)cc1	EBI2 antag 45 | EBI2 conf inactive | EBI2 agonist inactive | bGal cs inactive
CCN(CC)C(=O)c1ccc2sc([C@@H]3O[C@H](CO)[C@H](O)[C@H](O)[C@H]3O)nc2c1	none
COCOc1ccc(-c2ncc(OC)nc2NC(=O)c2ccsc2)cc1	none
O=C(c1ccc2ncsc2c1)N1CCN(c2cccc(C(F)(F)F)c2)CC1	EBI2 antag 53.9 | EBI2 conf inactive | EBI2 agonist inactive | bGal cs inactive
CCOc1ccc(OCC(=O)N2CCN(S(=O)(=O)c3ccccc3)CC2)cc1	EBI2 antag 59 | EBI2 conf inactive | EBI2 agonist inactive | bGal cs inactive
COc1ccccc1OCCNC(=O)C(c1ccccc1)c1ccccc1	none
COc1ccc(C(C(=O)NC2CCCCC2)N(C(=O)c2snc(C(N)=O)c2N)c2ccc(OC)cc2OC)cc1 (configuration not stated)	EBI2 antag 70.0 | EBI2 conf 73.0 | EBI2 agonist inactive | bGal cs inactive
Cc1cccc(N2CCN(C(=O)/C=C/c3cccs3)CC2)c1C	EBI2 antag 85 | EBI2 conf 58 | EBI2 agonist inactive | bGal cs inactive
Cc1nn(Cc2ccc(Cl)cc2Cl)c(C)c1NC(=O)c1ccc(COc2cc(Cl)ccc2Cl)o1	EBI2 antag 47 | EBI2 conf inactive | EBI2 agonist inactive | bGal cs inactive
COc1ccc(-n2c(Cc3cccn3C)nnc2SCC(=O)NCCc2ccccc2)cc1	EBI2 antag 44 | EBI2 conf inactive | EBI2 agonist inactive | bGal cs inactive
O=C(/C=C\c1cccs1)N1CCN(Cc2ccc3c(c2)OCO3)CC1	EBI2 antag 75.1 | EBI2 conf 54.4 | EBI2 agonist inactive | bGal cs inactive
CC1(c2ccccc2)C(C#N)C(=O)NC(=O)C1C#N (configuration not stated)	none
COc1ccccc1C(=O)Nc1nnc(-c2ccccc2)s1	none
CSc1nc(-c2ccccc2)c(C#N)c(=O)[nH]1	none
COc1ccc(OC)c2sc(N3CCN(C(=O)c4ccc5ncsc5c4)CC3)nc12	EBI2 antag 53.6 | EBI2 conf inactive | EBI2 agonist inactive | bGal cs inactive
O=C(NCCCn1cccn1)c1cc(COc2ccccc2)on1	none
C[C@@H]1ON(C)[C@H]2C[C@H]3c4[nH]c5ccc(-c6ccc7c(c6)OCO7)cc5c4CCN3C(=O)[C@@H]12	none

Screening results as filed in PubChem BioAssay.
